# Experimental data taken from paper PMC4887080 (Journal of nuclear medicine : official publication, Society …, 2016).
# Key:
# [1] = tested on: VLA-4-positive 5TGM1-GFP murine myeloma cells; assay: Flow cytometry binding of LLP2A-Cy5 to 5TGM1-GFP cells; format: cell-based, mouse; conditions: coincubated at similar concentrations, P < 0.05
# VLA-4 [2] = biological target: T1, VLA-4 (Mus musculus, UniProt P09055+Q00651); format: in vivo, KaLwRij mouse
# [3] = Human radiation dose estimates extrapolated from mouse biodistribution; format: in vivo, BALB/c mice, scaled to adult human male model
# In short: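 64Cu tracer biodistribution in normal BALB/c mice given 0.78 MBq. Organs were collected at 1, 2, 4, 12, 24 and 48 h, and %ID/g was decay-corrected. A final group was housed in metabolic cages to collect urine and feces. Organ residence times (2-h void; 1-h void scenario also run) were scaled to human organ weight for the adult male model. Maximum injection assumes a 50 mGy bladder-wall limit. Mean ± SD.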
# [4] = format: in vivo, BALB/c mice
# In short: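 BALB/c mice received 0.78 MBq of 64Cu tracer, with sampling at 1, 2, 4, 12, 24 and 48 h. The last group was kept in metabolic cages to collect excreted urine and feces. Time–activity curves for urine excretion and blood clearance were built as percentage injected activity. Urine residence time used a 1-h void assumption.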
# VLA-4 [5] = biological target: T1, VLA-4; assay: PET uptake in tumor-free α4 -/- mice vs wild-type KaLwRij mice; format: in vivo; conditions: tumor-free α4 -/- mice compared with age-matched wild-type KaLwRij mice
# [6] = tested on: human MM cell lines H929, RPMI-8226, OPM2; assay: Flow cytometry binding of LLP2A-Cy5 to human MM cell lines; format: cell-based
# T1 sequence (Q00651 40-1039 limits assumed): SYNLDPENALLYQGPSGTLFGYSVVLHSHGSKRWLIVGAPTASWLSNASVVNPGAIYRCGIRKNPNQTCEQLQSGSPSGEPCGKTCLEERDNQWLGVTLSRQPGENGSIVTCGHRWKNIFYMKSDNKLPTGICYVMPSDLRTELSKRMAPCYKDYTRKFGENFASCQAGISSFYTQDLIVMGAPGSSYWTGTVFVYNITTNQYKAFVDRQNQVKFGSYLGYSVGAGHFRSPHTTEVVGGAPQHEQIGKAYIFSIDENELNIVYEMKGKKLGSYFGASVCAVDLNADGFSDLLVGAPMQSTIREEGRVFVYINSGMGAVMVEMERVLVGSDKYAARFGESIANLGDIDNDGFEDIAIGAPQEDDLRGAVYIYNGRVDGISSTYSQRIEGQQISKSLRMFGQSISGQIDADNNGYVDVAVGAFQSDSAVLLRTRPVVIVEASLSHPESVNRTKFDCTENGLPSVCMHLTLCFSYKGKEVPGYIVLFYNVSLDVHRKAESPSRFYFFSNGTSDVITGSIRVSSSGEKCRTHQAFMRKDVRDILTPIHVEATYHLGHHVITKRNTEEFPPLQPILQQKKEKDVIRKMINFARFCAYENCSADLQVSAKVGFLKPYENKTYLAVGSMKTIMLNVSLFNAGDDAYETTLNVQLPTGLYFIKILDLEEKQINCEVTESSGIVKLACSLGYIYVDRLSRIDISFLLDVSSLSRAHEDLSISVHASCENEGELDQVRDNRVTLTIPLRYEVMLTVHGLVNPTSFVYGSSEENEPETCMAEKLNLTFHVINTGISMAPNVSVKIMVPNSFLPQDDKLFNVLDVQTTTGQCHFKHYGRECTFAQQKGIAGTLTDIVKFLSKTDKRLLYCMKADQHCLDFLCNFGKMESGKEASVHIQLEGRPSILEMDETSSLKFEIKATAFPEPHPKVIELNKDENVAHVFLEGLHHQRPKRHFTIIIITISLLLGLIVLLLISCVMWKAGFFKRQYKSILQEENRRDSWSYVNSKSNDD
# T1 sequence (P09055 21-798): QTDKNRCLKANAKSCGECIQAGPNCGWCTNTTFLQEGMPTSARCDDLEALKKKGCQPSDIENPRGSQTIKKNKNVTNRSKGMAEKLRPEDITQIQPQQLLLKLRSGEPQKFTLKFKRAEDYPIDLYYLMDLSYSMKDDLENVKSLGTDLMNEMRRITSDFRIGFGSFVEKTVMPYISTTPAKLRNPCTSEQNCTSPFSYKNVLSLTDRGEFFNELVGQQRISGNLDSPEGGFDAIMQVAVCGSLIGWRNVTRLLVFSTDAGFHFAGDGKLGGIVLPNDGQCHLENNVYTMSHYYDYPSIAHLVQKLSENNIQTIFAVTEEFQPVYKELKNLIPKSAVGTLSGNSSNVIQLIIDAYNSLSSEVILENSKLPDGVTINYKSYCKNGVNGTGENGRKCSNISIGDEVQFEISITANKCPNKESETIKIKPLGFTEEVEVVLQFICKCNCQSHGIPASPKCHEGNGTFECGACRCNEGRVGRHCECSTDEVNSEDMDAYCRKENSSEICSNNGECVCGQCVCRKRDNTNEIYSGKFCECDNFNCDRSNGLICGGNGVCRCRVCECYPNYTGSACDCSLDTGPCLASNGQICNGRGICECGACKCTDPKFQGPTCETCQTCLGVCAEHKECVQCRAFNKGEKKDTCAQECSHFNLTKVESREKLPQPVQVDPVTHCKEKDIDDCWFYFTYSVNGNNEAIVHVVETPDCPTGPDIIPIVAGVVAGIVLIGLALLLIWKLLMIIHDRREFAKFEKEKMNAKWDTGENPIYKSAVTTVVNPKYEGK
compound,measurement,setting,value
CCOCc1cc(OC)c(-c2ccc(C[C@H](NC(=O)c3c(F)cccc3F)C(=O)O)cc2)c(OC)c1 [firategrast],Effect of competitor on LLP2A-Cy5 cell binding,[1],competitively inhibited
^64Cu-CB-TE1A1P-PEG4-LLP2A [^64Cu-LLP2A],Tumor uptake when coinjected with blocker,VLA-4 [2]; coinjected with a 200-fold excess of cold-LLP2A,reduced to the background levels
same,Tumor uptake,"VLA-4 [2]; subcutaneous 5TGM1-GFP model, i.v. injection of 0.48 MBq, PET at 24 h",excellent tumor uptake
same,Bladder dose,[3]; 1-h bladder-voiding interval,0.094 mGy/MBq
same,Red marrow dose,[3]; 1-h bladder-voiding interval,0.005 mGy/MBq
same,"Human radiation dose estimate, urinary bladder wall (dose-limiting organ)","[3]; as stated in abstract and discussion, void interval not stated",0.200 mGy/MBq
same,"Human radiation dose estimate, red marrow","[3]; as stated in abstract, void interval not stated",0.006 mGy/MBq
same,Maximum injection,[3]; assuming maximum permissible dose of 50 mGy to the bladder wall,532 MBq
same,"Urine excreted, expressed as residence time",[4]; 1-h void assumption,14.01 h
same,"Blood clearance half-life, fast component","[4]; dual-exponential fit of blood time-activity curve, mice",6 min
same,Residence time from area under the curve of urine data,[4]; urine collected in metabolic cages,14.46 h
same,Uptake in the spleen of α4 -/- mice,VLA-4 [5],negligible uptake
Cc1ccccc1NC(=O)Nc1ccc(CC(=O)N(C)[C@@H](CC(C)C)C(=O)NCC[C@H](NC(=O)[C@@H]2CCCN2S(=O)(=O)c2cc(Cl)cc(Cl)c2)C(=O)O)cc1 [BIO5192],Effect on LLP2A-Cy5 cell binding,[6],blocked
